SENP7 block = SENP7 protease inhibition; AID 434973; recombinant SENP7, Z-RLRGG-aminoluciferin luminescence, 40 min; inhibition, % at 5 µM; 1.5% of 330,000 active; Q9BQF6;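 active means inhibition above about 50% at the single test dose, limit read from the data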;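 further: plate controls were DMSO with enzyme for no effect and no enzyme buffer wells for full effect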
SENP8 block-1 = inhibitors of human SENP8 protease | Q96LD8 | purified SENP8, Z-RLRGG-aminoluciferin cleavage, luminescence | inhibition, % at 10 µM | 1.2% of 330,000 active | AID 2540; in the data active means inhibition above about 50%
Target sequence (Q96LD8 whole entry, looked up): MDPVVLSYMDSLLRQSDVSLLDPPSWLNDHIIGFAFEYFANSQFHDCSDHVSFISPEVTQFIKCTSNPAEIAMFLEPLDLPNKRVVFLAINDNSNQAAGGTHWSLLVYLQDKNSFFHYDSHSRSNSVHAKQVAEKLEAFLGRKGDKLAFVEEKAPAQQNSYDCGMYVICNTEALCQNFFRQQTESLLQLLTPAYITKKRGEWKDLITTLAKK
Platelet DG rel = platelet dense granule release activity. AID 1663. inhibition, %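 (compounds screened at 7.5 µM in platelet-rich plasma)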. 0.22% of 300,000 active. human platelet-rich plasma, SFLLRN dense granule ATP release, luminescence;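 active means mean replicate score, as percent of positive control, at or above 50; inconclusive means mean below 50 but at least one replicate at or above 50; inactive means mean and every replicate below 50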
SENP1 FRET inh = SENP1 (human) catalytic domain inhibition; Q9P0U3; recombinant SENP1 catalytic domain, CyPet-SUMO1-YPet FRET cleavage; inhibition, % at 10 µM; 0.21% of 360,000 active; AID 624204;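 active means inhibition at least 30% at 10 µM, raw YFP signal under a set limit, fluorescence ratio 0.5 to 1.5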;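 further: 0% = enzyme with DMSO and 100% = no enzyme wells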
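Assay system – human recombinant His6-tagged SENP1 catalytic domain enzyme · Input – SENP1 enzyme, 20 pM final · Buffer or medium – Tris pH 8 buffer plus EDTA, NaCl, BME, BSA, NP40, catalase · Schedule – 50 min reaction at room temperature · Technique – FRET read of cyan and yellow fluorescence · Control set – no-enzyme wells low, DMSO-plus-enzyme wells high control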
SENP6 inh = blocks the human protease SENP6 | 1.8% of 330,000 active | Recombinant SENP6 catalytic domain, aminoluciferin luminescence | inhibition, % at 10 µM | Q9GZR1 | AID 2599;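 active means inhibition above about 50% at the single tested dose, limit read from the data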;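 further: plate controls were DMSO wells with enzyme for no effect and DMSO wells lacking enzyme for full effect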
SENP8 block-2 = inhibitors of human SENP8 protease; Q96LD8; recombinant SENP8, Nedd8 substrate fluorescence; inhibition, % at 20 µM; 0.64% of 360,000 active; AID 602440; in the data active means inhibition mostly above about 40%, no sharp cut-off; inactive means mostly below about 27%
SENP8 conf = human SENP8 inhibition, confirmed; inhibition, % at 12.5 µM; AID 488912; 40% of 6,200 active; shares compounds with SENP7 block; Recombinant SENP8, Z-RLRGG-aminoluciferin luminescence, 60 min;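 active means mean inhibition across replicates above about 50%, limit read from the data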
SENP6 conf = confirmation of human SENP6 protease inhibitors | shares compounds with SENP7 block | recombinant SENP6, Z-RLRGG-aminoluciferin luminescence | inhibition, % at 12.5 µM | 58% of 6,200 active | AID 488915
SENP7 conf = confirmation of human SENP7 protease inhibitors; shares compounds with SENP7 block; recombinant SENP7, Z-RLRGG-aminoluciferin luminescence, 40 min; inhibition, % at 12.5 µM; 69% of 6,200 active
Casp3 SENP sel = inhibits human caspase-3 in SENP selectivity test | shares compounds with SENP7 block | purified caspase-3, Z-DEVD-aminoluciferin luminescence, 60 min | inhibition, % at 12.5 µM | 60% of 6,200 active | AID 488918;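 active means mean inhibition above about 50%, limit read from the data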;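 further: plate controls were enzyme with DMSO for no effect and wells without caspase-3 for full effect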
Target sequence (P42574 28-227 limits assumed): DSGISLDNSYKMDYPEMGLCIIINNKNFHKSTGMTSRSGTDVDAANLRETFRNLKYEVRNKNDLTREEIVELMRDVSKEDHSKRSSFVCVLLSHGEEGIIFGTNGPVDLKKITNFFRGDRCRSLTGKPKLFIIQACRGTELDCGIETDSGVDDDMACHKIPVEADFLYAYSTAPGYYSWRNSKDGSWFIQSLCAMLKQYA
SENP luc ctr = counter-screen for SENP inhibitors: luminescence interference | shares compounds with SENP7 block | AID 488919 | 39% of 6,200 active | Pre-incubated SENP8/Z-RLRGG-aminoluciferin, luciferase luminescence interference | inhibition, % at 12.5 µM;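 active means mean inhibition above about 50% when retested at one dose, limit read from the data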;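 further: plate controls were DMSO wells with completed reaction for no effect and substrate without enzyme for full effect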
Numbers without * were called inactive; u = inconclusive; x = no result given. The list is not random: actives were taken first. Their share in the collection is about 2.6%.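 How the source made its calls, unless noted: active means mean inhibition above about 50% in the one-dose retest (limit read from the data); inactive means the rest.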

SMILES	SENP7 block	SENP8 block-1	Platelet DG rel	SENP1 FRET inh	SENP6 inh	SENP8 block-2	SENP8 conf	SENP6 conf	SENP7 conf	Casp3 SENP sel	SENP luc ctr
CCOC(=O)C1=NN(C(=O)Cc2ccccc2)C(O)(C(C)(C)C)C1 (stereo not drawn)	x	x	1	0	x	14	x	x	x	x	x
O=C(/C=C/c1ccccc1)Nc1cccnc1Cl	-1	66*	14	0	74*	19	69*	60*	90*	84*	73*
COc1ccc(C(=O)Nc2ccc(-c3n[nH]c(=S)o3)cc2)cc1OC	19	4	-5	0	-6	-334	x	x	x	x	x
C=CCOCC(O)CS(=O)(=O)Cc1ccc(Cl)cc1 (stereo not drawn)	-5	1	15	3	-4	6	x	x	x	x	x
Cc1[nH]n(C(N)=S)c(=O)c1N=Nc1ccc([N+](=O)[O-])cc1Cl	70*	95*	6	9	94*	24	81*	95*	98*	79*	13
CN(C(=O)c1ccc(NC(=O)c2ccco2)cc1)c1ccccc1	81*	61*	40	1	81*	5	13	69*	87*	88*	72*
CCCC12CN3CCN(CC(C3)/C1=N\NC(=O)c1ccc(C(C)(C)C)cc1)C2	-10	-9	1	-1	-4	18	x	x	x	x	x
O=C(c1ccccc1)c1ccc(Cn2cc(-c3ccccc3)nn2)cc1	52*	58*	-2	0	61*	13	52*	65*	83*	31	17
O=C1CC(c2ccc(O)cc2)Oc2cc(O)cc(O)c21 (stereo not drawn)	5	17	-1	1	27	-1	x	x	x	x	x
COc1ccc(C(=O)c2coc3ccc(OC(C)=O)cc23)cc1	34	60*	11	-2	50	19	58*	55*	66*	50*	25
COc1ccc(-c2nc(-c3ccc(Br)o3)no2)cc1	70*	25	22	-3	49	4	6	12	11	27	9
CC1CC(C)CN(C(=O)CNC(=O)c2ccc3ccccc3c2)C1 (stereo not drawn)	-4	0	-22	1	-5	-10	x	x	x	x	x
Cc1ccc2oc3nc(C)c(C(=O)O)cc3c(=O)c2c1	92*	81*	x	-1	88*	-494	6	44	68*	80*	56*
CN(C)c1ccc(/C=C/C=C2/SC(=S)N(c3ccccc3)C2=O)cc1	-2	1	4	72*	-11	11	x	x	x	x	x
N#Cc1cccc(NC(=O)c2cc(C3CCCCN3C(=O)c3ccccn3)on2)c1 (stereo not drawn)	x	x	x	0	x	10	x	x	x	x	x
O=C(Nc1sc2c(c1C(=O)O)CCC2)c1cccc(Cl)c1	68*	95*	-9	0	97*	-11	96*	99*	102*	95*	98*
O=C(NN=C1CCCCCC1)c1cc2ccccc2cc1O	5	7	21	-30	15	-88	x	x	x	x	x
Cc1ccc2[nH]c(-c3cccc(N)c3)cc2c1	70*	56*	6	-5	16	-304	57*	77*	94*	32	53*
Clc1ccc(-c2csc(Nc3cccnc3)n2)cc1	-7	-2	-7	0	-8	11	x	x	x	x	x
Cc1nc(C#N)c(N/N=C/c2cccc(Cl)c2)o1	11	86*	5	2	78*	-19	-3	91*	100*	80*	84*
O=C(Nc1nc2ccccc2[nH]1)c1cccc(Br)c1	57*	3	-6	0	-17	-11	-6	1	3	34	10
Nc1nc(Br)c2c(F)cccc2c1-c1ccccc1	-5	-14	9	-111	12	-81	x	x	x	x	x
CN1CCc2c(sc(NC(=O)c3ccc4ccccc4c3)c2C(N)=O)C1	68*	67*	43	-19	62*	-315	59*	61*	88*	61*	44
COc1ccc(NCC(=O)Nc2ccc(Br)cc2F)c(OC)c1	14	4	41	5	7	-6	x	x	x	x	x
O=C(Nc1ccc(CN2CCCCC2)cc1)Nc1ccccc1Cl	9	-9	-8	1	2	18	x	x	x	x	x
SMILES	SENP7 block	SENP8 block-1	Platelet DG rel	SENP1 FRET inh	SENP6 inh	SENP8 block-2	SENP8 conf	SENP6 conf	SENP7 conf	Casp3 SENP sel	SENP luc ctr
Oc1cc(NCCc2cccnc2)cc2cccnc12	39	48	x	2	72*	-158	14	49	14	88*	-4
O=C(/C=C\Nc1cccc(F)c1)c1cccs1	92*	89*	17	-83	94*	-284	96*	97*	102*	93*	95*
CCOC(=O)c1ccc(COC(=O)c2ccc(-c3nnc(-c4ccccc4)o3)cc2)o1	3	25	u	1	53*	-161	24	20	22	59*	51*
Fc1ccc(-c2nnc(-c3ccc(F)cc3)o2)cc1	60*	24	5	3	52*	22	12	15	36	37	5
Cc1cc(=O)n2[nH]c(SCc3ccc(Cl)cc3)nc2n1	1	32	-13	3	52*	0	38	34	69*	65*	41
c1cc2c3c(cccc3c1)C(N1CCCCCC1)=N2	8	3	6	-23	4	-77	x	x	x	x	x
Cc1cc(C)nc(Nc2nc3ccccc3o2)n1	-7	-2	9	4	-16	15	x	x	x	x	x
Cc1nc(C/C(=N\N)c2ccc(O)cc2O)cs1	-3	-11	-12	-9	6	19	x	x	x	x	x
COCC(C)NC(=O)c1cc2c(ccc3ccccc32)oc1=O (stereo not drawn)	-10	-5	-2	-133	12	-427	x	x	x	x	x
N#Cc1ccsc1NC(=O)CN(Cc1ccccc1)Cc1ccccc1	3	-3	14	0	-12	22	x	x	x	x	x
Fc1ccc(-c2nnn3c2nc(NCc2ccccc2)c2ccccc23)cc1	-2	-9	0	-43	-2	-445	x	x	x	x	x
